The source made the active and inactive calls. No cut-off for these calls is given here. Square brackets hold non-standard residues; d marks the D form. Peptide text beside a SMILES is read from it.
How the values were obtained:
[1] = molecular target: Melanocortin receptor 4 (Mus musculus) (UniProt P56450); assay: Agonist activity at mouse melanocortin receptor 4 expressed in HEK293 cells assessed as stimulation of cAMP accumulation at 100 uM incubated for 2 hrs by cAMP Alpha-screen assay relative to control; assay type: functional, cell-based
Melanocortin receptor 4 [2] = molecular target: T1, Melanocortin receptor 4 (Homo sapiens, UniProt P32245); assay: Inverse agonist activity at human melanocortin receptor 4 expressed in HEK293 cells assessed as inhibition of basal cAMP accumulation incubated for 2 hrs by cAMP Alpha-screen assay; assay type: functional, cell-based
In short: (§1)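 AlphaScreen cAMP assay in stably transfected HEK293 cells, with 10,000 cells/well in IBMX-containing HBSS/HEPES buffer pH 7.4. Peptide alone, up to 100 μM, 2 h at room temperature in the dark, then 2 h lysis/detection. Inverse agonism taken as percent decrease of cAMP from basal, relative to maximal NDP-MSH signal, at 100 μM. Duplicates, three independent experiments.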

[3] = molecular target: Melanocyte-stimulating hormone receptor (Mus musculus) (UniProt Q01727); assay: Agonist activity at mouse melanocortin receptor 1 expressed in HEK293 cells assessed as stimulation of cAMP accumulation at 100 uM incubated for 2 hrs by cAMP Alpha-screen assay relative to control; assay type: functional, cell-based
[4] = molecular target: Melanocortin receptor 3 (Mus musculus) (UniProt P33033); assay: Agonist activity at mouse melanocortin receptor 3 expressed in HEK293 cells assessed as stimulation of cAMP accumulation at 100 uM incubated for 2 hrs by cAMP Alpha-screen assay relative to control; assay type: functional, cell-based
Melanocortin receptor 5 [5] = molecular target: T2, Melanocortin receptor 5 (Mus musculus, UniProt P41149); assay: Agonist activity at mouse melanocortin receptor 5 expressed in HEK293 cells assessed as stimulation of cAMP accumulation incubated for 2 hrs by cAMP Alpha-screen assay; assay type: functional, cell-based
Melanocortin receptor 3 [6] = molecular target: T3, Melanocortin receptor 3 (Mus musculus, UniProt P33033); assay: Agonist activity at mouse melanocortin receptor 3 expressed in HEK293 cells assessed as stimulation of cAMP accumulation incubated for 2 hrs by cAMP Alpha-screen assay; assay type: functional, cell-based
Melanocortin receptor 3 [7] = molecular target: T3, Melanocortin receptor 3; assay: Antagonist activity at mouse melanocortin receptor 3 expressed in HEK293 cells assessed as inhibition of NDP-MSH-induced cAMP accumulation incubated for 2 hrs by cAMP Alpha-screen assay based Schild analysis; assay type: functional, cell-based; details: read-out: pA2 (converted)
In short: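 NDP-MSH (10−6 to 10−12) plus antagonist at 10,000, 5,000, 1,000 and 500 nM, 2 h dark at room temperature. AlphaScreen cAMP read after lysis/bead step 2 h. Schild pA2; duplicates, at least three independent experiments.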

[8] = molecular target: Melanocortin receptor 4 (Mus musculus) (UniProt P56450); assay: Ratio of IC50 for MDE6-82-3c to IC50 for test compound for displacement of [125I]-NDP-MSH from mouse melanocortin receptor 4 expressed in HEK293 cell mebranes incubated for 1 hr by automatic gamma counting method
In short: (§2)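 Cells washed, lysed 10 min with 0.1 M NaOH/1% Triton X-100, then gamma-counted. Specific binding defined with unlabelled NDP-MSH and normalized to it. Duplicate wells, two experiments. IC50 by non-linear fit. Fold difference taken relative to the Asn-parent macrocycle control.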

Melanocortin receptor 5 [9] = molecular target: T2, Melanocortin receptor 5; assay: Displacement of [125I]-NDP-MSH from mouse melanocortin receptor 5 expressed in HEK293 cell mebranes incubated for 1 hr by automatic gamma counting method; assay type: cell-based
[10] = molecular target: Melanocyte-stimulating hormone receptor (Mus musculus, UniProt Q01727); assay: Displacement of [125I]-NDP-MSH from mouse melanocortin receptor 1 expressed in HEK293 cell mebranes incubated for 1 hr by automatic gamma counting method; assay type: cell-based; in short: as §2
Melanocortin receptor 3 [11] = molecular target: T3, Melanocortin receptor 3; assay: Displacement of [125I]-NDP-MSH from mouse melanocortin receptor 3 expressed in HEK293 cell mebranes incubated for 1 hr by automatic gamma counting method; assay type: cell-based
Melanocortin receptor 4 [12] = molecular target: T1, Melanocortin receptor 4; assay: Ratio of IC50 for MDE6-82-3c to IC50 for test compound for displacement of [125I]-NDP-MSH from human melanocortin receptor 4 expressed in HEK293 cell membranes incubated for 1 hr by automatic gamma counting method; in short: as §2
Melanocortin receptor 4 [13] = molecular target: Melanocortin receptor 4 (Mus musculus, UniProt P56450); assay: Agonist activity at mouse melanocortin receptor 4 expressed in HEK293 cells assessed as stimulation of cAMP accumulation incubated for 2 hrs by cAMP Alpha-screen assay; assay type: functional, cell-based
[14] = molecular target: Melanocortin receptor 5 (Mus musculus) (UniProt P41149); assay: Inverse agonist activity at mouse melanocortin receptor 5 expressed in HEK293 cells assessed as inhibition of basal cAMP accumulation incubated for 2 hrs by cAMP Alpha-screen assay relative to control; assay type: functional, cell-based; details: concentration not given here; in short: as §1
[15] = molecular target: Melanocortin receptor 5 (Mus musculus) (UniProt P41149); assay: Inverse agonist activity at mouse melanocortin receptor 5 expressed in HEK293 cells assessed as inhibition of basal cAMP accumulation at 100 uM incubated for 2 hrs by cAMP Alpha-screen assay relative to control; assay type: functional, cell-based; in short: as §1
Melanocortin receptor 5 [16] = molecular target: T2, Melanocortin receptor 5; assay: Antagonist activity at mouse melanocortin receptor 5 expressed in HEK293 cells assessed as inhibition of NDP-MSH-induced cAMP accumulation incubated for 2 hrs by cAMP Alpha-screen assay based Schild analysis; assay type: functional, cell-based; details: read-out: pA2 (converted)
[17] = molecular target: Melanocyte-stimulating hormone receptor (Mus musculus) (UniProt Q01727); assay: Ratio of IC50 for MDE6-82-3c to IC50 for test compound for displacement of [125I]-NDP-MSH from mouse melanocortin receptor 1 expressed in HEK293 cell mebranes incubated for 1 hr by automatic gamma counting method; in short: as §2

Chain of Melanocortin receptor 4 (Mus musculus) (P56450 whole entry): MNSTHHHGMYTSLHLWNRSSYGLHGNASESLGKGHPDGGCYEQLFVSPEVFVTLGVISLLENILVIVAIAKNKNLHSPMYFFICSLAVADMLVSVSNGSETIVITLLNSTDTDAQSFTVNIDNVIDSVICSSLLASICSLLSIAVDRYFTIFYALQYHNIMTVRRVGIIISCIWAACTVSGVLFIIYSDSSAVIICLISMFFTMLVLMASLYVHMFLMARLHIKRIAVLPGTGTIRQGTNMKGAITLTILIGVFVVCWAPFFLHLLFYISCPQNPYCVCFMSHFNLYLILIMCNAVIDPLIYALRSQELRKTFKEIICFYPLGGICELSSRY
T3 sequence (P33033 whole entry): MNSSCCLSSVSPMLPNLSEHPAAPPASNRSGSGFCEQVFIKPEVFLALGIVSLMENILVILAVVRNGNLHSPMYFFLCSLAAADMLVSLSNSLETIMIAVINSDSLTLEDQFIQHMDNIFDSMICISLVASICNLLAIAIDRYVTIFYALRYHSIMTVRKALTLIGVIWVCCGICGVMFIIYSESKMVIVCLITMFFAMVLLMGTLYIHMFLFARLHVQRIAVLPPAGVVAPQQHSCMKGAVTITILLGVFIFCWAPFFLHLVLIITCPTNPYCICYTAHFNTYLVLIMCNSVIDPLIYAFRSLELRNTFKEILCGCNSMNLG
T1 sequence (P32245 whole entry): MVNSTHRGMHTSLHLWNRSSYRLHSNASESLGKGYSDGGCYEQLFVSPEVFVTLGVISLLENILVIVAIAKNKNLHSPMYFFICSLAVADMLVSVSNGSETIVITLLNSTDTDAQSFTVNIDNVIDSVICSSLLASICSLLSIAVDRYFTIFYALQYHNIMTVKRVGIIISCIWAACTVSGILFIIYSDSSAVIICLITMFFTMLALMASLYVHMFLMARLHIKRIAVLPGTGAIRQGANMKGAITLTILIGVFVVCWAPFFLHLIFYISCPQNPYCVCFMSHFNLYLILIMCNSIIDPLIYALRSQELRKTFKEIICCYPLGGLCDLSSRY
Chain of Melanocyte-stimulating hormone receptor (Mus musculus) (Q01727 whole entry, looked up): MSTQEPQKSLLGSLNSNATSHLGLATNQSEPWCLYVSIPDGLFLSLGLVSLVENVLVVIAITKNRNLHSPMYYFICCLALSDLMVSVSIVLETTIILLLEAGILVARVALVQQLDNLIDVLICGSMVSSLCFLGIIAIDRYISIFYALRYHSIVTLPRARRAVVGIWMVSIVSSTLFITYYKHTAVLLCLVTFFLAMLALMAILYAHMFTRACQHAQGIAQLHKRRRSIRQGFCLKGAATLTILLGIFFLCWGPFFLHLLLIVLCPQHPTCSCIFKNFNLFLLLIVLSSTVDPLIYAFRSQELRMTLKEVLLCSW
T2 sequence (P41149 whole entry): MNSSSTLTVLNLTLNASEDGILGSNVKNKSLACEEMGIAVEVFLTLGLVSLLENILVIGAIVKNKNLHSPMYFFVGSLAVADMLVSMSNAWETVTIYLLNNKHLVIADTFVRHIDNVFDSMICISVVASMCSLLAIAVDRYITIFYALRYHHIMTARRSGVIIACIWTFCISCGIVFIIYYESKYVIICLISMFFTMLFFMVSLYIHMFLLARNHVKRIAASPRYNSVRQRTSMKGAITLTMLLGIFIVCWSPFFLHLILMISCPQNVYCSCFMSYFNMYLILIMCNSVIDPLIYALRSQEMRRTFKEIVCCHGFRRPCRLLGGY
Chain of Melanocortin receptor 5 (Mus musculus) (P41149 whole entry): as above
Chain of Melanocortin receptor 4 (Mus musculus, UniProt P56450) (P56450 whole entry): as the sequence (P56450 whole entry) above
Chain of Melanocortin receptor 3 (Mus musculus) (P33033 whole entry): as the sequence (P33033 whole entry) above
Chain of Melanocyte-stimulating hormone receptor (Q01727 whole entry): as the sequence (Q01727 whole entry, looked up) above

SMILES	Activity [1] [%]	Activity [4] [%]	inhibition [14] [%]	Activity (Melanocortin receptor 4 [2])	Activity [3] [%]	EC50 (Melanocortin receptor 5 [5]) [µM]	EC50 (Melanocortin receptor 3 [6]) [µM]	Kb (Melanocortin receptor 3 [7]) [µM]	Ratio IC50 [8]	IC50 (Melanocortin receptor 5 [9]) [µM]	IC50 [10] [µM]	IC50 (Melanocortin receptor 3 [11]) [µM]	Ratio IC50 (Melanocortin receptor 4 [12])	EC50 (Melanocortin receptor 4 [13]) [µM]	inhibition [15] [%]	Kb (Melanocortin receptor 5 [16]) [µM]	Ratio IC50 [17]
C[C@@H]1NC(=O)[C@H](CC(N)=O)NC(=O)[C@H](Cc2ccccc2)NC(=O)[C@H](Cc2ccccc2)NC(=O)[C@H](Cc2c[nH]cn2)NC(=O)[C@@H]2CCCN2C(=O)[C@H]2CCCN2C(=O)[C@H](Cc2ccccc2)NC1=O				Active	23	> 100	> 100	> 10	300	> 100	> 100	> 100	300	> 100			
C[C@@H]1NC(=O)[C@H](CN)NC(=O)[C@H](Cc2ccccc2)NC(=O)[C@H](Cc2ccccc2)NC(=O)[C@H](CCCNC(=N)N)NC(=O)[C@@H]2CCCN2C(=O)[C@H]2CCCN2C(=O)[C@H](Cc2ccccc2)NC1=O			15	Active													
C[C@@H]1NC(=O)[C@H](CC(N)=O)NC(=O)[C@H](Cc2ccccc2)NC(=O)[C@H](Cc2ccccc2)NC(=O)[C@H](CS)NC(=O)[C@@H]2CCCN2C(=O)[C@H]2CCCN2C(=O)[C@H](Cc2ccccc2)NC1=O (cyclo(PCFFNAF[dP]))				inactive	46		> 100	> 10	90	> 100		> 100	300	> 100	32	> 10	3

Second part, led by results:

Activity [1] [%]	Activity [4] [%]	inhibition [14] [%]	SMILES	Activity (Melanocortin receptor 4 [2])	Activity [3] [%]	EC50 (Melanocortin receptor 5 [5]) [µM]	EC50 (Melanocortin receptor 3 [6]) [µM]	Kb (Melanocortin receptor 3 [7]) [µM]	Ratio IC50 [8]	IC50 (Melanocortin receptor 5 [9]) [µM]	IC50 [10] [µM]	IC50 (Melanocortin receptor 3 [11]) [µM]	Ratio IC50 (Melanocortin receptor 4 [12])	EC50 (Melanocortin receptor 4 [13]) [µM]	inhibition [15] [%]	Kb (Melanocortin receptor 5 [16]) [µM]	Ratio IC50 [17]
37	27		CC(C)[C@@H]1NC(=O)[C@H](CN)NC(=O)[C@H](Cc2ccccc2)NC(=O)[C@H](Cc2ccccc2)NC(=O)[C@H](CCCNC(=N)N)NC(=O)[C@@H]2CCCN2C(=O)[C@H]2CCCN2C(=O)[C@H](Cc2ccccc2)NC1=O	Active	79	> 100											
		10	C[C@@H]1NC(=O)[C@H](CC(N)=O)NC(=O)[C@H](Cc2ccccc2)NC(=O)[C@H](Cc2ccccc2)NC(=O)[C@H](CCCNC(=N)N)NC(=O)[C@@H]2CCCN2C(=O)[C@H]2CCCN2C(=O)[C@H](Cc2ccccc2)NC1=O														

Source: ChEMBL document CHEMBL4354837 (J Med Chem, 2020)
